Experimental data from paper PMC7009771 (EFSA Journal, 2018).
In brackets after ≈: the same amount, converted by molar mass. Entries after “also recorded” stand apart in the source; their conditions may differ. Where two headings read alike, the source gives them in different places.

Legend:
[1] = test system: 67 receptor binding assays for G-protein coupled receptors (GPCRs), ion channels, nuclear receptors and transporters; details: significant = ≥ 50% inhibition or stimulation; 67 assays; ref Ricerca, 2012; cited from earlier work
[2] = heated for 24 h at 110°C; ref Senomyx, 2015; cited from earlier work
humans = details: 112 subjects completed, ref Harrison Research Laboratories, 2014a,b; cited from earlier work
CYP2C19 [3] = details: 10 μM (~ […]), pooled human liver microsomes; ref Absorption Systems, 2013a; cited from earlier work
CD [Crl:CD(SD)] rats [4] = details: 28 days, gavage, rats males and females; ref Charles River (2013); cited from earlier work
[5] = ref Senomyx, 2015, cited from earlier work
CD [Crl:CD(SD)] rats [6] = details: 90 days, gavage, rats males and females; ref Charles River (2014); cited from earlier work
[7] = in vitro; ref CiToxLab, 2014; cited from earlier work
[8] = test system: human peripheral blood lymphocytes (HPBL); details: ref Nucro-Technics (2013b), cited from earlier work; for relative cell growth (RCG) (test vs. solvent control) / relative mitotic index (RMI) (test vs. solvent control): 3-h exposure without S9-mix
bone marrow of CD-1 mice = details: ref WIL Research (2013a), cited from earlier work
CYP2C19 [9] = details: human liver microsomes; ref Absorption Systems, 2013b; cited from earlier work
[10] = 24 h at 100°C, ref Senomyx, 2015, cited from earlier work
Balb/c 3T3 cells = details: based on 3T3 NRU test; ref CeeTox, 2013; cited from earlier work
CD [Crl:CD(SD)] rats [11] = test: 90-day oral toxicity study in rats; assay type: in vivo
Summary of the method: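 Candidate substance given by oral gavage to CD rats of both sexes for 13 weeks at up to 100 mg/kg bw per day, with doses chosen from a 28-day dietary range-finder. Margin of safety derived from the 90-day NOAEL against APET exposure estimates: chronic 3.8 (adult) or 9.5 (child) µg/kg bw per day, and acute 0.076 mg/kg bw for a 3-year-old child.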

hERG ion channel = details: 10 μM; ref AVIVA, 2012; cited from earlier work
[12] = test system: Keratinocyte ARE-Reporter Cell Line KeratinoSens; details: in vitro; ref IIVS, 2013; cited from earlier work
[13] = test system: bone marrow of Hsd:ICR (CD-1) mice; details: cited from earlier work; for maximum tolerated dose (MTD): range-finder, oral gavage, ref BioReliance, 2014
[14] = Nitrosation rate constant; details: pH 3.4; estimated from kDMA by correction for the pKa difference
[15] = test system: S. Typhimurium strains TA98, TA100, TA1535 and TA1537 and E. coli strain WP2 uvrA; details: up to 5,000 μg/plate, ref BioReliance (2013a), cited from earlier work; for Bacterial reverse mutation result: plate incorporation, with and without metabolic activation
[16] = test system: human peripheral blood lymphocytes (HPBL); details: ref BioReliance (2013b), cited from earlier work; for Chromosome aberration result (structural aberrations): 4 + 16 h in the absence of S9-mix
[17] = carcinogenic potential; ref EC SCCS, 2012, EFSA ANS Panel, 2017; cited from earlier work
[18] = 3-h exposure with S9-mix, 1.3 μg/mL
[19] = 3-h exposure with S9-mix, 2.5 μg/mL
[20] = 3-h exposure with S9-mix, 5.0 μg/mL
[21] = 20-h exposure without S9, 23 μg/mL
[22] = 20-h exposure without S9, 39 μg/mL
[23] = 20-h exposure without S9, 65 μg/mL
[24] = 20-h exposure without S9, 110 μg/mL

Compound: Cc1ccc(OCC(=O)N(Cc2cccs2)c2ccn[nH]2)cc1 [FL‐no: 16.133, 2‐(4‐methylphenoxy)‐N‐(1H‐pyrazol‐3‐yl)‐N‐(thiophen‐2‐ylmethyl)acetamide]
- responses in lead profiling receptor screen [1]: No significant responses
- Dry powder stability [2]: stable
- skin sensitisation, HRIPT result (humans): negative result
- CYP2C19 inhibition (CYP2C19 [3]): significant inhibition
- Result: NOEL (CD [Crl:CD(SD)] rats [4]): NOEL: ≥ 100 mg/kg bw per day
- Solubility in ethanol ([5]; 95% ethanol): > 308 mM
- Solubility in water ([5]; pH = 7): 0.12 mM (≈ 0.0393 mg/mL)
- Solubility in triacetine [5]: 40.47 mM (≈ 13.3 mg/mL)
- Result: NOEL (CD [Crl:CD(SD)] rats [6]): NOEL: ≥ 100 mg/kg bw per day
- skin sensitisation potential, DPRA [7]: may exhibit a skin sensitisation potential
- relative cell growth (RCG) [8, 18]: 109%
- relative mitotic index (RMI) [8, 18]: 61%
- relative cell growth (RCG) [8, 19]: 100%
- relative mitotic index (RMI) [8, 19]: 55%
- relative cell growth (RCG) [8, 20]: 121%
- relative mitotic index (RMI) [8, 20]: 45%
- relative cell growth (RCG) ([8]; 3-h exposure with S9-mix, 10 μg/mL): 130%
- relative cell growth (RCG) ([8]; 3-h exposure with S9-mix, 20 μg/mL): 97%
- relative cell growth (RCG) ([8]; 3-h exposure with S9-mix, 40 μg/mL): 84%
- relative cell growth (RCG) ([8]; 3-h exposure with S9-mix, 80 μg/mL): 60%
- relative cell growth (RCG) ([8]; 3-h exposure with S9-mix, 160 μg/mL): 11%
- relative cell growth (RCG) (test vs. solvent control) ([8]; 35 μg/mL): 108%
- relative mitotic index (RMI) (test vs. solvent control) ([8]; 35 μg/mL): 102%
- relative cell growth (RCG) (test vs. solvent control) ([8]; 58 μg/mL): 93%
- relative mitotic index (RMI) (test vs. solvent control) ([8]; 58 μg/mL): 88%
- relative cell growth (RCG) (test vs. solvent control) ([8]; 97 μg/mL): 98%
- relative mitotic index (RMI) (test vs. solvent control) ([8]; 97 μg/mL): 110%
- relative cell growth (RCG) (test vs. solvent control) ([8]; 160 μg/mL): 60%
- relative mitotic index (RMI) (test vs. solvent control) ([8]; 160 μg/mL): 48%
- relative cell growth (RCG) (test vs. solvent control) ([8]; 270 μg/mL): 18%
- relative cell growth (RCG) [8, 21]: 100%
- relative mitotic index (RMI) [8, 21]: 106%
- relative cell growth (RCG) [8, 22]: 97%
- relative mitotic index (RMI) [8, 22]: 82%
- relative cell growth (RCG) [8, 23]: 60%
- relative mitotic index (RMI) [8, 23]: 57%
- relative cell growth (RCG) [8, 24]: 56%
- relative mitotic index (RMI) [8, 24]: 0%
- relative cell growth (RCG) ([8]; 20-h exposure without S9, 180 μg/mL): 19%
- ratio PCEs/TE (bone marrow toxicity) vs vehicle control (bone marrow of CD-1 mice; CD-1 mice, 1,000-2,000 mg/kg bw per day): No decrease
- Micronucleus assay result (incidence of MNPCEs) (bone marrow of CD-1 mice; CD-1 mice, gavage, 1,000, 1,500 and 2,000 mg/kg bw per day, three consecutive days): No statistically significant increases; also recorded: Negative
- clinical signs of toxicity (bone marrow of CD-1 mice; CD-1 mice, gavage, up to 2,000 mg/kg bw per day): No clinical signs of toxicity
- time-dependent inhibition of CYP2C19 (CYP2C19 [9]): No evidence of time‐dependent CYP inhibition
- percentage remaining ([10]; aqueous citric buffer pH 2.8): 90.1%
- percentage remaining ([10]; aqueous citric buffer pH 4.0): 97.2%
- percentage remaining ([10]; phosphoric acid buffer pH 7.1): 83.5%
- phototoxic potential (Panel conclusion) (Balb/c 3T3 cells): does not anticipate that [FL‐no: 16.133] has a phototoxic potential
- Margin of safety (CD [Crl:CD(SD)] rats [11]; Adult, 90-day NOAEL 100 mg/kg bw per day vs chronic APET 3.8 μg/kg bw per day): 26,300
- Margin of safety (CD [Crl:CD(SD)] rats [11]; Child, 90-day NOAEL 100 mg/kg bw per day vs chronic APET 9.5 μg/kg bw per day): 10,500
- MoE, acute exposure (CD [Crl:CD(SD)] rats [11]; children, 90-day NOAEL vs maximum acute dietary exposure about 0.08 mg/kg bw): more than 1,000
- inhibition of hERG ion channel current (hERG ion channel): < 10%
- skin sensitisation potential, KeratinoSens Assay [12]: may exhibit a skin sensitisation potential

Compound: COS(C)(=O)=O [MMS, methyl methanesulfonate, reference compound]
- frequency of MNPCEs, positive control ([13]; positive control, 40 mg/kg bw per day on days 2 and 3, ref BioReliance (2014)): statistically significant increases

Compound: O=S(=O)(O)O.c1csc(CNc2cc[nH]n2)c1.c1csc(CNc2cc[nH]n2)c1 [S2312, hemisulfate salt of N‐(thiophen‐2‐ylmethyl)‐1H‐pyrazol‐3‐amine]
- clinical signs observed ([13]; mice, 125-1,000 mg/kg bw per day, gavage, ref BioReliance (2014)): piloerection (at all dose levels), lethargy (at 500 and 1,000 mg/kg bw per day), prostration, irregular breathing and crusty eyes (at 1,000 mg/kg bw per day in female mice)
- mortality ([13]; mice, any dose level up to 1,000 mg/kg bw per day, ref BioReliance (2014)): No mortality
- maximum tolerated dose (MTD) ([13]; female mice): 1,000 mg/kg bw per day
- maximum tolerated dose (MTD) ([13]; male mice): 500 mg/kg bw per day

Compound: c1csc(CNc2cc[nH]n2)c1 [M179, N‐(thiophen‐2‐ylmethyl)‐1H‐pyrazol‐3‐amine]
- rate constant of nitrosation (kM179), estimated [14]: 0.0017 × 10^−4 M^−2s^−1

Compound: O=P1(N(CCCl)CCCl)NCCCO1 (stereo not shown) [CP, Cyclophosphamide monohydrate, reference compound]
- frequency of MNPCEs, positive control (bone marrow of CD-1 mice; positive control, 60 mg/kg bw per day): statistically significant increase

Compound: Cl.c1csc(CNc2cc[nH]n2)c1 [S1140, N‐(Thiophen‐2‐ylmethyl)‐1H‐pyrazol‐3‐amine, hydrochloride salt]
- Bacterial reverse mutation result [15]: did not show mutagenicity
- Bacterial reverse mutation result ([15]; hydrochloride salt (M179)): Negative ^a
- precipitate / background lawn toxicity ([15]; two studies): Neither precipitate nor background lawn toxicity was observed in the two studies performed
- Chromosome aberration result (structural aberrations) ([16]; hydrochloride salt (M179)): Positive ^e
- Chromosome aberration result (structural aberrations) [16]: induced chromosomal aberrations
- structural chromosomal aberrations ([16]; 4 + 16 h treatment in the presence of S9-mix, 100-1,840 μg/mL): No statistically significant or concentration‐related increases in structural chromosomal aberrations
- polyploidy ([16]; any of the treatment conditions): No statistically significant or concentration‐related increases in polyploidy

Compound: CN(C)N=O [DMNA, dimethylnitrosamine]
- BMDL10 [17]: 27 μg/kg bw per day
